Assay results collected from several papers.
Protocols differ between the studies behind these lines. In brackets after ≈: the same amount, converted by molar mass.
Organism: Candida albicans

SMILES	observed	strain	time	quantity	value
OC(Cn1cncn1)(Cn1cncn1)c1ccc(F)cc1F	microbial killing			MFC	0.04 µg/mL (≈ 0.131 µM)
NOCC(=O)O	microbial growth	28A		MIC	1000 µg/mL
Cc1cc(Cc2ccc(Cl)cc2)n(O)c(=O)c1	microbial growth	ATCC90028		MIC80	1.7 µM (≈ 0.424 µg/mL)
C[C@@H]1[C@H](O)[C@@H](C)/C=C/C=C/C=C/C=C/C=C/C=C/C=C/[C@H](O[C@@H]2O[C@H](C)[C@@H](O)[C@H](N)[C@@H]2O)C[C@@H]2O[C@](O)(C[C@@H](O)C[C@@H](O)[C@H](O)CC[C@@H](O)C[C@@H](O)CC(=O)O[C@H]1C)C[C@H](O)[C@H]2C(=O)O	microbial growth	ATCC90028		IC50	0.13 µg/mL (≈ 0.141 µM)
Cc1cc(CC2CCCCC2)n(O)c(=O)c1	microbial growth	ATCC90028		MIC80	1.5 µM (≈ 0.332 µg/mL)
CCCCCOc1ccc(-c2cc(-c3ccc(C(=O)N[C@H]4C[C@@H](O)[C@@H](O)NC(=O)[C@@H]5[C@@H](O)[C@@H](C)CN5C(=O)[C@H]([C@H](O)CC(N)=O)NC(=O)[C@H]([C@H](O)[C@@H](O)c5ccc(O)c(OS(=O)(=O)O)c5)NC(=O)[C@@H]5C[C@@H](O)CN5C(=O)[C@H]([C@@H](C)O)NC4=O)cc3)no2)cc1	microbial growth			MIC50	0.01 µg/mL (≈ 0.00787 µM)
C=C1C(=O)O[C@@H](CCCCCCCCCCCCC)[C@@H]1C(=O)O	microbial growth	28A		MIC	64 µg/mL
COc1ccccc1Cc1cc(C)cc(=O)n1O	microbial growth	ATCC90028		MIC80	2.7 µM (≈ 0.662 µg/mL)
O=C(NCc1ccc2c(c1)OCO2)c1ccc(Br)cc1F	microbial growth	ATCC10231	72 h	MIC	> 200 µM
